{"source": "paper PMC4536915", "about": "(Nature chemical biology, 2015)", "key": {"[1]": {"test_system": "P. aeruginosa PAO1", "assay": "In vitro post-antibiotic effect", "type": "cell-based, Pseudomonas aeruginosa", "settings": "1 h exposure, 1:1000 dilution", "outline": "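Drug removed by 1:1000 dilution into pre-warmed medium. Regrowth at 37 °C counted immediately and hourly for 8 h (detection limit 1 log10 CFU/mL). Triplicate independent occasions; mechanistic PD model fitted.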"}, "[2]": {"test_system": "P. aeruginosa PAO1", "assay": "MIC by broth microdilution, wild-type strain", "type": "cell-based, Pseudomonas aeruginosa", "settings": "24 h, 37 °C; listed as F"}, "[3]": {"test_system": "P. aeruginosa strain PAO1", "assay": "Neutropenic mouse thigh infection model, single dose time course", "type": "in vivo, CD-1 mice", "settings": "resistance emergence test"}, "[4]": {"test_system": "P. aeruginosa PAO1 MexABCDXY− (N150)", "assay": "MIC by broth microdilution, efflux-deficient strain", "type": "cell-based, Pseudomonas aeruginosa", "settings": "24 h, 37 °C; listed as F"}, "[5]": {"assay": "Plasma protein binding, equilibrium dialysis, mouse", "type": "in vitro ADME", "settings": "50 μM"}, "[6]": {"test_system": "P. aeruginosa cells", "assay": "Killing kinetics", "type": "cell-based, Pseudomonas aeruginosa", "settings": "37°C; linear regression after 1 hr lag"}, "[7]": {"assay": "Plasma protein binding, equilibrium dialysis, human", "type": "in vitro ADME", "settings": "50 μM"}}, "note": "Several values for one entry are separate records, joined by “and”; a condition that tells them apart may be missing. Equal entries are not always repeated.", "data": [{"smiles": "COc1ccc(-c2ccn(CC[C@](C)(C(=O)NO)S(C)(=O)=O)c(=O)c2)c(F)c1", "note": "[Compound 6]", "values": [{"measurement": "PAE at 4x MIC", "setting": "[1]", "value": 1.26, "unit": "h"}, {"measurement": "PAE at 8x MIC", "setting": "[1]", "value": 1.67, "unit": "h"}, {"measurement": "PAE at 16x MIC", "setting": "[1]", "value": 1.93, "unit": "h"}, {"measurement": "P.ae MIC PAO1", "setting": "[2]", "value": "0.25 μg/ml and 0.61 μM"}, {"measurement": "CFU from 24 h timepoints on selective media (4× MIC)", "setting": "[3]", "value": "no CFU were obtained"}, {"measurement": "P.ae MIC PAO1 MexABCDXY−", "setting": "[4]", "value": "0.0075 μg/ml and 0.018 μM"}, {"measurement": "free fraction (fu)", "setting": "[5]", "value": 0.41}, {"measurement": "maximum killing rate", "setting": "[6]", "value": 2.8, "unit": "log10 CFU/hr"}, {"measurement": "free fraction (fu)", "setting": "[7]", "value": 0.28}]}]}
